Active and inactive are the calls of the source. No cut-off for these calls is given here. Numbered stars: 1 amine (or outer) side, 2 acyl side, 3 side chain; on linkers, the order of the positions; unused ones are H or OH. Square brackets hold non-standard residues; d marks the D form. Peptide text beside a SMILES is read from it. GABA(3S-Bn) = O=C(C[C@@H](CN[*:1])Cc1ccccc1)[*:2]; GABA(3R-Bn) = O=C(C[C@H](CN[*:1])Cc1ccccc1)[*:2]
Legend:
PBMC [1] = assay: Cytotoxicity against human PBMC cells at 1 to 100 ug/ml after 24 hrs by MTT assay; format: cell-based
Method in brief: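 Human PBMC from a single donor were plated at 3×10^5/well in RPMI-1640 with 10% FCS. Compounds at 1, 10 or 100 μg/mL were added for 24 h. Viability was read by MTT and expressed as percent viable cells versus matching DMSO controls.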

PBMC [2] = assay: Antiproliferative activity against human PBMC assessed as inhibition of PHA-induced proliferation at 1 to 100 ug/ml; format: functional, cell-based
Method in brief: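 Human PBMC from a single donor were isolated on a ficoll gradient and plated at 2×10^5 cells/well in RPMI-1640 with 10% FCS. Stimulation was PHA 5 μg/mL. Compounds were tested at 1, 10 and 100 μg/mL, with DMSO dilutions as control. After 4 days, proliferation was read by MTT. Result is mean OD of quadruplicate wells ± SE.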

[3] = Retention time of the compound; format: physicochemical
Blood [4] = assay: Inhibition of LPS-induced TNFalpha secretion in human whole blood cells at 25 ug/ml by immune assay; format: functional
Method in brief: (§1)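 Venous blood from a single donor was diluted 10× in RPMI-1640 and stimulated with E. coli LPS 1 μg/mL, serotype 0:111:B4. Compounds were added at 5 or 25 μg/mL, with DMSO dilutions as controls. After overnight culture, supernatants were frozen at −20 °C. TNF-α was then measured by ELISA.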

Blood [5] = assay: Stimulation of LPS-induced TNFalpha secretion in human whole blood cells at 25 ug/ml by immuno assay; format: functional, cell-based; method in brief: as §1
Blood [6] = assay: Stimulation of LPS-induced TNFalpha secretion in human whole blood cells at 5 ug/ml by immuno assay; format: functional, cell-based; method in brief: as §1
Blood [7] = assay: Inhibition of LPS-induced TNFalpha secretion in human whole blood cells at 5 ug/ml by immune assay; format: functional; method in brief: as §1
Mus musculus [8] = assay: Immunosuppressive effect in ovalbumin-induced mouse delayed type hypersensitivity model assessed as inhibition of DTH reaction at 100 ug, ip treated 2 hrs before ovalbumin sensitization; format: functional
Method in brief: (§2)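 CBA mice were sensitized s.c. at tail base with 5 μg OVA in complete Freund's adjuvant. After 4 days they were challenged with 50 μg OVA in incomplete adjuvant in hind foot pads. Swelling was measured by caliper 24 h later. Unsensitized challenged mice gave background. Compounds in DMSO/saline were given i.p. 2 h before sensitization or 2 h before elicitation, with solvent controls. Result: 5 mice/group, DTH units (10^-2 cm) ± SE.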

Mus musculus [9] = assay: Immunosuppressive effect in ovalbumin-induced mouse delayed type hypersensitivity model assessed as inhibition of DTH reaction at 100 ug, ip treated 2 hrs before elicitation of DTH reaction with secoond dose of antigen; format: functional, organism-based; method in brief: as §2

| SMILES | Retention_time [3] [min] | Activity (PBMC [1]) | inhibition (PBMC [2]) | inhibition (Blood [4]) | Activity (Blood [5]) | Activity (Blood [6]) | inhibition (Blood [7]) | inhibition (Mus musculus [8]) | inhibition (INH) (Mus musculus [8]) [%] | inhibition (Mus musculus [9]) | inhibition at 5 µg/mL (Blood [7]) [%] | inhibition at 25 µg/mL (Blood [4]) [%] |
| --- | --- | --- | --- | --- | --- | --- | --- | --- | --- | --- | --- | --- |
| CC[C@H](C)[C@H](N)C(=O)N[C@H](C(=O)N[C@@H](CC(C)C)C(=O)N[C@H](C(=O)N1CCC[C@H]1C(=O)N1CCC[C@H]1C(=O)N[C@@H](Cc1ccccc1)C(=O)NC[C@@H](CC(=O)N[C@@H](CC(C)C)C(=O)O)Cc1ccccc1)C(C)C)[C@@H](C)CC (H-IILVPPF[GABA(3R-Bn)]L-OH) | 14.168 | Non-toxic | inactive | Active |  |  |  |  |  |  |  |  |
| CC[C@H](C)[C@H](N)C(=O)N[C@H](C(=O)N[C@@H](CC(C)C)C(=O)N[C@H](C(=O)N1CCC[C@H]1C(=O)N1CCC[C@H]1C(=O)N[C@@H](Cc1ccccc1)C(=O)NC[C@H](CC(=O)N[C@@H](CC(C)C)C(=O)O)Cc1ccccc1)C(C)C)[C@@H](C)CC (H-IILVPPF[GABA(3S-Bn)]L-OH) | 13.177 | Non-toxic | inactive |  | Active | Active |  |  |  |  |  |  |
| CC[C@H](C)[C@H](N)C(=O)N[C@H](C(=O)N[C@@H](CC(C)C)C(=O)N[C@H](C(=O)N1CCC[C@H]1C(=O)N1CCC[C@H]1C(=O)NC[C@@H](CC(=O)N[C@@H](Cc1ccccc1)C(=O)N[C@@H](CC(C)C)C(=O)O)Cc1ccccc1)C(C)C)[C@@H](C)CC (H-IILVPP[GABA(3R-Bn)]FL-OH) | 13.383 | Non-toxic | inactive | Active |  |  | Active |  |  |  |  |  |
| CC[C@H](C)[C@H](N)C(=O)N[C@H](C(=O)N[C@@H](CC(C)C)C(=O)N[C@H](C(=O)N1CCC[C@H]1C(=O)N1CCC[C@H]1C(=O)NC[C@@H](CC(=O)NC[C@H](CC(=O)N[C@@H](CC(C)C)C(=O)O)Cc1ccccc1)Cc1ccccc1)C(C)C)[C@@H](C)CC (H-IILVPP[GABA(3R-Bn)][GABA(3S-Bn)]L-OH) | 13.085 | Non-toxic | inactive |  | Active | Active |  |  |  |  |  |  |
| CC[C@H](C)[C@H](N)C(=O)N[C@H](C(=O)N[C@@H](CC(C)C)C(=O)N[C@H](C(=O)N1CCC[C@H]1C(=O)N1CCC[C@H]1C(=O)NC[C@H](CC(=O)NC[C@H](CC(=O)N[C@@H](CC(C)C)C(=O)O)Cc1ccccc1)Cc1ccccc1)C(C)C)[C@@H](C)CC (H-IILVPP[GABA(3S-Bn)][GABA(3S-Bn)]L-OH) | 13.233 | Non-toxic | inactive |  | Active | Active |  |  |  |  |  |  |
| CC[C@H](C)[C@@H]1NC(=O)[C@H](CC(C)C)NC(=O)[C@H](Cc2ccccc2)NC(=O)C[C@@H](Cc2ccccc2)CNC(=O)[C@@H]2CCCN2C(=O)[C@@H]2CCCN2C(=O)[C@H](C(C)C)NC(=O)[C@H](CC(C)C)NC(=O)[C@H]([C@@H](C)CC)NC1=O (cyclo(FLIILVPP[GABA(3R-Bn)])) | 10.033 | Dose-dependent effect | Active |  |  |  |  |  |  |  |  |  |
| CC[C@H](C)[C@@H]1NC(=O)[C@H](CC(C)C)NC(=O)C[C@@H](Cc2ccccc2)CNC(=O)C[C@@H](Cc2ccccc2)CNC(=O)[C@@H]2CCCN2C(=O)[C@@H]2CCCN2C(=O)[C@H](C(C)C)NC(=O)[C@H](CC(C)C)NC(=O)[C@H]([C@@H](C)CC)NC1=O (cyclo(IILVPP[GABA(3R-Bn)][GABA(3R-Bn)]L)) | 9.242 | Dose-dependent effect | Active |  |  |  |  |  |  |  |  |  |
| CC[C@H](C)[C@@H]1NC(=O)[C@H](CC(C)C)NC(=O)C[C@@H](Cc2ccccc2)CNC(=O)C[C@H](Cc2ccccc2)CNC(=O)[C@@H]2CCCN2C(=O)[C@@H]2CCCN2C(=O)[C@H](C(C)C)NC(=O)[C@H](CC(C)C)NC(=O)[C@H]([C@@H](C)CC)NC1=O (cyclo(IILVPP[GABA(3S-Bn)][GABA(3R-Bn)]L)) | 10.543 | Dose-dependent effect | Active |  |  |  |  |  |  |  |  |  |
| CC[C@H](C)[C@@H]1NC(=O)[C@H](CC(C)C)NC(=O)C[C@H](Cc2ccccc2)CNC(=O)C[C@H](Cc2ccccc2)CNC(=O)[C@@H]2CCCN2C(=O)[C@@H]2CCCN2C(=O)[C@H](C(C)C)NC(=O)[C@H](CC(C)C)NC(=O)[C@H]([C@@H](C)CC)NC1=O (cyclo(IILVPP[GABA(3S-Bn)][GABA(3S-Bn)]L)) | 10.11 | Dose-dependent effect | Active |  |  |  |  |  |  |  |  |  |

Second part, led by results:

| Retention_time [3] [min] | SMILES | Activity (PBMC [1]) | inhibition (PBMC [2]) | inhibition (Blood [4]) | Activity (Blood [5]) | Activity (Blood [6]) | inhibition (Blood [7]) | inhibition (Mus musculus [8]) | inhibition (INH) (Mus musculus [8]) [%] | inhibition (Mus musculus [9]) | inhibition at 5 µg/mL (Blood [7]) [%] | inhibition at 25 µg/mL (Blood [4]) [%] |
| --- | --- | --- | --- | --- | --- | --- | --- | --- | --- | --- | --- | --- |
| 14.073 | CC[C@H](C)[C@H](N)C(=O)N[C@H](C(=O)N[C@@H](CC(C)C)C(=O)N[C@H](C(=O)N1CCC[C@H]1C(=O)N1CCC[C@H]1C(=O)NC[C@@H](CC(=O)NC[C@@H](CC(=O)N[C@@H](CC(C)C)C(=O)O)Cc1ccccc1)Cc1ccccc1)C(C)C)[C@@H](C)CC (H-IILVPP[GABA(3R-Bn)][GABA(3R-Bn)]L-OH) | Non-toxic | inactive | Active |  |  | Active | Active | 50 | Active |  |  |
| 12.69 | CC[C@H](C)[C@H](N)C(=O)N[C@H](C(=O)N[C@@H](CC(C)C)C(=O)N[C@H](C(=O)N1CCC[C@H]1C(=O)N1CCC[C@H]1C(=O)NC[C@H](CC(=O)N[C@@H](Cc1ccccc1)C(=O)N[C@@H](CC(C)C)C(=O)O)Cc1ccccc1)C(C)C)[C@@H](C)CC (H-IILVPP[GABA(3S-Bn)]FL-OH) | Non-toxic | inactive |  | Active | Active |  |  |  |  |  |  |
| 13.938 | CC[C@H](C)[C@H](N)C(=O)N[C@H](C(=O)N[C@@H](CC(C)C)C(=O)N[C@H](C(=O)N1CCC[C@H]1C(=O)N1CCC[C@H]1C(=O)NC[C@H](CC(=O)NC[C@@H](CC(=O)N[C@@H](CC(C)C)C(=O)O)Cc1ccccc1)Cc1ccccc1)C(C)C)[C@@H](C)CC (H-IILVPP[GABA(3S-Bn)][GABA(3R-Bn)]L-OH) | Non-toxic | inactive |  |  |  |  |  |  |  |  |  |
| 9.89 | CC[C@H](C)[C@@H]1NC(=O)[C@H](CC(C)C)NC(=O)[C@H](Cc2ccccc2)NC(=O)C[C@H](Cc2ccccc2)CNC(=O)[C@@H]2CCCN2C(=O)[C@@H]2CCCN2C(=O)[C@H](C(C)C)NC(=O)[C@H](CC(C)C)NC(=O)[C@H]([C@@H](C)CC)NC1=O (cyclo(FLIILVPP[GABA(3S-Bn)])) | Dose-dependent effect | Active |  |  |  |  |  |  |  |  |  |
| 11.87 | CC[C@H](C)[C@@H]1NC(=O)[C@H](CC(C)C)NC(=O)C[C@@H](Cc2ccccc2)CNC(=O)[C@H](Cc2ccccc2)NC(=O)[C@@H]2CCCN2C(=O)[C@@H]2CCCN2C(=O)[C@H](C(C)C)NC(=O)[C@H](CC(C)C)NC(=O)[C@H]([C@@H](C)CC)NC1=O (cyclo(F[GABA(3R-Bn)]LIILVPP)) | Dose-dependent effect | Active |  |  |  |  |  |  |  |  |  |
| 11.63 | CC[C@H](C)[C@@H]1NC(=O)[C@H](CC(C)C)NC(=O)C[C@H](Cc2ccccc2)CNC(=O)[C@H](Cc2ccccc2)NC(=O)[C@@H]2CCCN2C(=O)[C@@H]2CCCN2C(=O)[C@H](C(C)C)NC(=O)[C@H](CC(C)C)NC(=O)[C@H]([C@@H](C)CC)NC1=O (cyclo(F[GABA(3S-Bn)]LIILVPP)) | Non-toxic | Active |  |  |  |  | Active |  | Active | 55 | 42 |
| 9.605 | CC[C@H](C)[C@@H]1NC(=O)[C@H](CC(C)C)NC(=O)C[C@H](Cc2ccccc2)CNC(=O)C[C@@H](Cc2ccccc2)CNC(=O)[C@@H]2CCCN2C(=O)[C@@H]2CCCN2C(=O)[C@H](C(C)C)NC(=O)[C@H](CC(C)C)NC(=O)[C@H]([C@@H](C)CC)NC1=O (cyclo(IILVPP[GABA(3R-Bn)][GABA(3S-Bn)]L)) | Dose-dependent effect | Active |  |  |  |  |  |  |  |  |  |

Reference: ChEMBL document CHEMBL3352129, “Synthesis and biological activity of cyclolinopeptide A analogues modified with γ(3)-bis(homophenylalanine)” (Eur J Med Chem, 2014)
